ChEMBL document CHEMBL1142508, “3-Amino-2(5H)furanones as inhibitors of subgenomic hepatitis C virus RNA replication” (Bioorg Med Chem, 2008)

Assays:
Hepatitis C virus = assay: Antiviral activity against HCV in human HBI10A cells by ELISA; type: functional, organism-based, Hepacivirus hominis
Summary of the method: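 HCV subgenomic replicon-bearing Huh-7-derived HBI10A cells kept in D-MEM + 10% FBS with G418. Compounds from DMSO stocks, diluted in D-MEM, DMSO at most 1%, tested at final 10^3, 10^2, […]. Cell-ELISA for NS3 with anti-NS3 10E5/24 MAb, in triplicate. Parental Huh-7 cells give the background. EC50 from Hill-equation fit of NS3 signal reduction. IFN-α positive control.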

[1] = Cytotoxicity against human HBI10A cells after 20 hrs by MTS assay; type: cell-based
Summary of the method: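 MTS read-out in HBI10A replicon cells seeded at 1 × 10^4 per 100 µL D-MEM + 5% FBS. After 4 h at 37 °C, compounds added at final 10^3, 10^2, […]. Incubated 20 h at 37 °C, then MTS for a further 4 h. Stopped with 10% SDS; absorbance at 492 nm.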

Row | EC50 (Hepatitis C virus) [µM] | IC50 (Hepatitis C virus) [µM] | Structure (SMILES) | CC50 at 20 h [1] [µM]
1 | 17 | – | CNC1=C(c2ccccc2)C(c2ccccc2)OC1=O (stereo not drawn) | 28
2 | 132 | – | CNC1=C(C(C)=O)C(C)OC1=O (stereo not drawn) | 819
3 | 9.3 | 0.15 | O=C(O)c1nc(-c2cccs2)nc(O)c1O | –
4 | 19 | – | CNC1=C(C(=O)Nc2ccccc2)C(C)OC1=O (stereo not drawn) | > 1000
5 | 525 | – | CNC1=C(C(=O)OC)C(C)OC1=O (stereo not drawn) | > 1000
6 | > 1000 | – | COC(=O)C1=C(NCc2ccccc2)C(=O)OC1C (stereo not drawn) | > 1000
7 | 66 | – | CNC1=C(C(=O)OC)C(C)OC1O (stereo not drawn) | > 1000
8 | 521 | – | CNC1=C(C(C)=O)COC1=O | > 1000
9 | > 1000 | – | CCOC(=O)C1=C(NC)C(=O)OC1C(=O)OCC (stereo not drawn) | > 1000
